Bioassay records (PubChem BioAssay)
Sampled rows, rich in hits. Any-hit rate of the full collection: about 2.7%.
pPAFAH FP inh – inhibitors of human plasma PAF acetylhydrolase (pPAFAH); Q13093; recombinant pPAFAH, FP-rhodamine probe fluorescence polarization; inhibition, % at 3.39 µM; actives 1.5% (n = 330,000); AID 463082;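 active = inhibition above the mean inhibition across the screen plus 3 SD, cut at about 25% in these data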;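 note: inhibitors block binding of the rhodamine activity-based probe so polarization drops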
Target sequence (Q13093 whole entry, looked up): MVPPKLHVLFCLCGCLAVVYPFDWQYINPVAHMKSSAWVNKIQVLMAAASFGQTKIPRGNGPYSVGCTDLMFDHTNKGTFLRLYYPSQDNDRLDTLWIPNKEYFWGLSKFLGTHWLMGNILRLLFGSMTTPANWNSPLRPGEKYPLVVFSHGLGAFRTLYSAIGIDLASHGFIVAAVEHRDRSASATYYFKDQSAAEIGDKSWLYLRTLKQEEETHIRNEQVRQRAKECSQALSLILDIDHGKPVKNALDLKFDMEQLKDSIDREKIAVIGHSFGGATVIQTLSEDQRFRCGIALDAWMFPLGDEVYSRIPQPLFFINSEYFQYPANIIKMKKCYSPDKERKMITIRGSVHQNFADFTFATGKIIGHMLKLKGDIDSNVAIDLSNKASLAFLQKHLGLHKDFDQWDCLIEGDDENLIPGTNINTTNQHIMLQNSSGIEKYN
PAFAH1B2 inh – blocks human PAF acetylhydrolase 1b catalytic subunit 2. P68402. recombinant PAFAH1B2, FP-rhodamine activity probe, fluorescence polarization. inhibition, % at 3.39 µM. actives 1.2% (n = 340,000). AID 492953;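 active = inhibition above the mean of all tested compounds plus 3 SD, cut at about 24% in these data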
ASAP1 GAP inh – ASAP1 ArfGAP inhibition. ASAP1-stimulated ARF1 GTP hydrolysis, GDP FP detection. actives 0.19% (n = 360,000). inhibition, % at 16.5 µM; in the data active = inhibition above about 25%
PAFAH1B3 inh – inhibitors of human PAFAH1B3 | Q15102 | recombinant PAFAH1B3, FP-rhodamine probe, fluorescence polarization | inhibition, % at 3.39 µM | actives 0.28% (n = 340,000);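 active = inhibition above the screen-wide average of all tested compounds plus 3 SD, cut at about 25% in these data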
PAFAH2 FP inh – PAFAH2 (human) inhibition | AID 492956 | inhibition, % at 3.39 µM | actives 0.99% (n = 340,000) | Q99487 | recombinant PAFAH2, FP-rhodamine activity probe, fluorescence polarization;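 active = inhibition above the mean over all tested compounds plus 3 SD, cut at about 30% in these data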;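 note: inhibitors block probe labeling of enzyme so polarization drops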
ARFGAP1 inh – inhibitors of rat ARFGAP1 | Q62848 | Arfgap1-stimulated ARF1 GTP hydrolysis, GDP FP detection | inhibition, % at 16.5 µM | actives 0.26% (n = 360,000);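 active = inhibition above a per-plate limit, mean inhibition of low control wells plus 3 SD, cut at about 25% in these data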
Target sequence (Q62848 1-136 limits assumed): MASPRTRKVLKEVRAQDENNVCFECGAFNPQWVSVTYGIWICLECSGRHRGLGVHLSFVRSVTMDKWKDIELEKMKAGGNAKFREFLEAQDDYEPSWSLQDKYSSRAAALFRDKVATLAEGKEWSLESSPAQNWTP
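Replicates: Single well per compound | Assay system: Truncated rat Arfgap1 GAP domain | Control set: No-Arfgap1 wells (100%) versus DMSO full-reaction wells (0%) | Times: Enzyme reaction 120 min at 25 °C after 20 min preincubation | Reagent: Human ARF1(Δ1-17)-GTP substrate | Measured by: Tracer-displacement fluorescence polarization with EDTA stop, 620/688 nm | Measure: Percent inhibition of Arfgap1-stimulated GTP hydrolysis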
Each line names hits and unclear results; the compound was inactive in the other large screens.

O=C1NC(=S)N(c2ccc(F)cc2)C(=O)/C1=C\c1ccoc1	PAFAH2 FP inh 50.4 (no result: pPAFAH FP inh, ASAP1 GAP inh, ARFGAP1 inh)
O=C(O)C1(c2ccc(Cl)cc2)CCC1	PAFAH1B2 inh 46.5
Cn1c(=O)c2c(nc(N/N=C/c3c(O)n(C4CCCCC4)c(=S)[nH]c3=O)n2C)n(C)c1=O	PAFAH1B2 inh 28.5
COc1ccc(C(c2nnnn2-c2ccc3c(c2)OCCO3)N2CCC3(CC2)C(=O)NCN3c2ccccc2)cc1 (centres undefined)	none (no result: pPAFAH FP inh, PAFAH1B2 inh, PAFAH1B3 inh, PAFAH2 FP inh)
Cc1ccc(N2C(=O)/C(=C/c3ccc(CN(CCC#N)S(C)(=O)=O)o3)C(=O)NC2=S)cc1C	pPAFAH FP inh 32.2 (no result: PAFAH1B2 inh, ASAP1 GAP inh, PAFAH1B3 inh, PAFAH2 FP inh, ARFGAP1 inh)
Cc1cccc(N2C(=O)NC(=O)/C(=C\C=C\c3ccco3)C2=O)c1	none
NC(Cc1ccc(Cl)cc1)c1csc(Nc2ncccn2)n1 (centres undefined)	none (no result: pPAFAH FP inh, PAFAH1B2 inh, PAFAH1B3 inh, PAFAH2 FP inh)
Cc1cccc(N2C(=O)NC(=O)/C(=C\c3cccn3-c3ccc(Cl)cc3)C2=O)c1	PAFAH1B2 inh 74, PAFAH2 FP inh 54
Cc1cc(/C=C2/C(=O)NC(=O)N(c3ccccc3)C2=O)c(C)n1-c1ccc(F)cc1	PAFAH1B2 inh 25
O=C1NC(=O)N(Cc2ccco2)C(=O)/C1=C/C=C/c1ccco1	pPAFAH FP inh 33, PAFAH2 FP inh 33
O=C1NC(=O)N(Cc2ccccc2)C(=O)/C1=C\C=C\c1ccco1	none
CCCCC/C=C\C/C=C\C/C=C\C/C=C\CCCC(=O)Nc1ccc(O)cc1	pPAFAH FP inh 36 (no result: PAFAH1B2 inh, ASAP1 GAP inh, PAFAH1B3 inh, PAFAH2 FP inh, ARFGAP1 inh)
CC1(C)CC(=O)C(C=NCCN2CCN(C(=O)Cc3ccc(F)cc3)CC2)=C(O)C1	none
CCc1cc(=O)oc2cc(OCC(=O)N3C[C@H]4C[C@@H](C3)c3cccc(=O)n3C4)c(Cl)cc12	none
CC1CCN(S(=O)(=O)c2ccc(NN=C(C#N)C#N)cc2)CC1	none (no result: PAFAH1B2 inh, ASAP1 GAP inh, PAFAH1B3 inh, PAFAH2 FP inh, ARFGAP1 inh)
COc1ccc2c(c1O)-c1c(OC)c(OC)cc3c1[C@H](C2)N(C)CC3	none
C/C(=N\NC(=O)c1ccccc1O)c1c(O)n(Cc2ccccc2)c(=O)[nH]c1=O	pPAFAH FP inh 25, PAFAH1B2 inh 28
O=C(O)c1cccc2nc3ccccc3nc12	none
CC(C)c1cccc(C(C)C)c1OCCn1ccnc1	none
COc1ccc(/C=C/C(=O)NC(=S)N2C[C@H]3C[C@H](C2)c2cccc(=O)n2C3)cc1	none
Cc1ccc(OCCn2cccc2/C=C2/C(=O)NC(=O)N(Cc3ccco3)C2=O)cc1	PAFAH1B2 inh 25
COC(=O)C1=C(c2cccc(OCc3ccccc3)c2)C[C@@H]2CC[C@H]1N2C(=O)NCCc1ccc(F)cc1	none
CCc1ccc(N2C(=O)NC(=O)/C(=C\c3cccn3CCOc3ccc(C(C)C)cc3)C2=O)cc1	none
CCn1nc(-c2ccccc2)nc2c(=O)n(C)c(=O)nc1-2	PAFAH1B2 inh 39.0, PAFAH1B3 inh 69.8, PAFAH2 FP inh 57.7 (no result: ASAP1 GAP inh, ARFGAP1 inh)
COC(=O)C(O)(c1ccc(NC(=S)NC(=O)c2ccccc2)cc1)C(F)(F)F (centres undefined)	pPAFAH FP inh 33.5
Cc1ccc(/C=C2\C(=O)NC(=S)N(c3cccc(F)c3)C2=O)o1	pPAFAH FP inh 29.2
CCCNC(=O)N1[C@H]2CC[C@@H]1C(C(=O)OC)=C(c1ccc(S(C)(=O)=O)cc1)C2	none
COC(=O)C1=C(c2ccc(C(C)=O)cc2)C[C@@H]2CC[C@H]1N2C(=O)NCc1ccc(F)cc1	PAFAH1B2 inh 34.2
CC(=O)Nc1ccc(S(=O)(=O)N2Cc3ccccc3-n3nncc3C2)cc1	none (no result: pPAFAH FP inh, PAFAH1B2 inh, PAFAH1B3 inh, PAFAH2 FP inh)
Fc1ccc2nc(-c3ccc(CN4CCC(n5nnc6ccccc65)CC4)cc3)c(-c3ccccc3)nc2c1	none (no result: pPAFAH FP inh, PAFAH1B2 inh, PAFAH1B3 inh, PAFAH2 FP inh)
Cc1ccc2c(c1)=NC(=O)/C(=C/c1c(O)[nH]c(=O)[nH]c1=O)C=2	PAFAH1B2 inh 32.9
Cn1cc(C(=O)OCC(=O)Nc2ccccc2)c2ccccc21	pPAFAH FP inh 28.9, PAFAH2 FP inh 84.5
Cc1ccc(-n2c(C)cc(/C=C3/C(=O)NC(=O)N(Cc4ccco4)C3=O)c2C)cc1	none
c1ccc(-c2nc3ccccc3nc2-c2ccc(CN3CCC(n4nnc5ccccc54)CC3)cc2)cc1	none (no result: pPAFAH FP inh, PAFAH1B2 inh, PAFAH1B3 inh, PAFAH2 FP inh)
COC(=O)C1=C(c2cccc(OCc3ccccc3)c2)C[C@@H]2CC[C@H]1N2C(=O)NCc1ccc(OC)c(OC)c1	PAFAH1B2 inh 26.3
O=C1NC(=S)N(c2ccc(F)cc2)C(=O)/C1=C/c1ccco1	pPAFAH FP inh 83.1 (no result: PAFAH1B2 inh, ASAP1 GAP inh, PAFAH1B3 inh, PAFAH2 FP inh, ARFGAP1 inh)
COc1ccc(-n2nnnc2C(c2cccs2)N2CCC3(CC2)C(=O)NCN3c2ccccc2)cc1 (centres undefined)	none (no result: pPAFAH FP inh, PAFAH1B2 inh, PAFAH1B3 inh, PAFAH2 FP inh)
O=C1NC(=O)C(Sc2ccccc2[N+](=O)[O-])C(=O)N1	ASAP1 GAP inh 41.7
